Source: PubChem BioAssay
This is a sample that favours compounds with a hit; in the whole collection about 5.6% have one here.
CHOP inhibitor: blocks CHOP induction under ER stress | CHO-K1 CHOP-promoter luciferase, tunicamycin-induced, 15-18 h | inhibition, % at 10 µM | 3.8% of 220,000 active | AID 2732;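 active = compounds that reduced the stress-induced luciferase reporter signal by more than about 70% of percent inhibition, limit read from the data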
aDG glyco act: increases alpha dystroglycan glycosylation. Pro5-aDG cells, alpha-DG glycosylation AlphaScreen (IIH6); 0% Pro5, 100% B10-LARGE cell signal. activation, % at 10 µM. 0.22% of 360,000 active;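 active = activation of at least 8% versus controls, or a plate z-score of at least 8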;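 also: Pro5 are CHO cells carrying HIG-tagged alpha-DG that lacks glycosylation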
MPTP inh: inhibitors of mitochondrial permeability transition pore. 1.4% of 360,000 active. AID 602449. inhibition, % at 10 µM. isolated mouse mitochondria, Ca2+ swelling absorbance, 30 min;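 active = inhibition of 50% or more, scaled per plate between neutral and stimulator controls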
UPR CHOP act: activators of apoptotic arm of unfolded protein response (CHOP); 0.34% of 330,000 active; activation, % at 10 µM; CHO-CHOP luciferase reporter, UPR activation, luminescence; percent of tunicamycin response over DMSO baseline;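 active = at 10 µM dose, activation of 40% or more, normalized to positive control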
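Assay system: CHO cells with stable CHOP pathway luciferase reporter; Buffer or medium: F12 plus 10% serum; Times: 16-18 h cell attachment, then 6 h compound exposure, 37 °C; Signal: luciferase luminescence; Read-out basis: percent activation relative to tunicamycin control; Control set: tunicamycin high control, DMSO low control.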
XBP1 UPR activ: adaptive UPR (XBP1) activation; activation, % at 20 µM; 0.33% of 330,000 active; AID 463104; CHO-XBP1 luciferase reporter, IRE1-XBP1 UPR activation, luminescence; percent of tunicamycin response, DMSO as zero;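 active = versus positive control, 20 µM dose yields 30% or more activation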
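Material: CHO-XBP1 cells stably carrying IRE1-XBP1-driven luciferase reporter / Amount: 1000 cells per well / Compound: 20 µM, 1% DMSO / Times: 6 h treatment, 37 °C / Detection: luciferase luminescence / Measure: % activation of reporter signal versus tunicamycin and DMSO controls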
NR3A LBD binder: modulators (binders) of human NR3A ligand-binding domain | NR3A LBD differential scanning fluorimetry, Tm shift; 0% = protein alone, 100% = glycine-bound protein | Tm shift relative to glycine control, % at 25 µM | 2.5% of 340,000 active;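 active = melting temperature shift of at least 10% of the positive control shift, at one fixed dose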
Rh123 counter: mitochondrial membrane potential, counter-screen. shares compounds with MPTP inh. isolated mitochondria, Rhodamine 123 fluorescence. inhibition, % at 10 µM. 78% of 5,000 active. AID 624504; in the data active = inhibition above about 22%
MPTP abs DR: MPTP inhibition, dose response swelling confirmation | shares compounds with MPTP inh | isolated mitochondria swelling, absorbance | IC50, µM | 58% of 780 active; in the data active = IC50 below about 20 µM
MPTP counter DR: active in counter-screen for permeability transition pore inhibitors | 49% of 780 active | shares compounds with MPTP inh | IC50, µM | isolated mitochondria counterscreen, fluorescence read-out; in the data active = IC50 below about 80 µM
Large screens that a line does not name were inactive (follow-up assays come after a bar, where shown).

CN(C)c1ccc(C(CNC(=O)c2cccs2)N(C)C)cc1 (stereo unspecified)	none (no result: CHOP inhibitor)
O=Cc1ccc(OCCOc2ccc([N+](=O)[O-])cc2)cc1	none (no result: CHOP inhibitor)
CCOC(=O)c1cc2c(ccn2C)n1CC(=O)N(Cc1ccccc1)c1ccccc1	none
NC(=S)NN=C1c2cc(Cl)ccc2-c2c1cc(Cl)cc2[N+](=O)[O-]	MPTP inh 93, NR3A LBD binder 12 (no result: CHOP inhibitor, UPR CHOP act, XBP1 UPR activ) | Rh123 counter 74
Cc1onc(-c2ccccc2)c1C(=O)NNC(=O)c1ccccc1	none (no result: CHOP inhibitor)
CNCCCC1Sc2ccccc2Oc2ccccc21 (stereo unspecified)	MPTP inh 79 | Rh123 counter inactive | MPTP abs DR 5.1 | MPTP counter DR inactive
O=C(c1ccc2c(=O)n(C3CCCC3)c(=S)[nH]c2c1)N1CCc2ccccc21	MPTP inh 79.6 | Rh123 counter 68.6
COc1cccc(NC(=O)Nc2nc(SC(C)(C)C)ns2)c1	MPTP inh 93, NR3A LBD binder 40 (no result: CHOP inhibitor) | Rh123 counter 77
CCOc1cccc(N2C(=O)CC(NNC(=O)c3ccc(Br)o3)C2=O)c1 (stereo unspecified)	none
O=C(COC(=O)c1c(F)cccc1F)Nc1cccc(S(=O)(=O)N2CCCCC2)c1	none (no result: CHOP inhibitor, UPR CHOP act, XBP1 UPR activ, NR3A LBD binder)
CCn1c(Sc2ccc([N+](=O)[O-])cn2)nnc1-c1ccco1	none
COc1cccc(NC(=O)Nc2ccc3nsnc3c2)c1	MPTP inh 93, NR3A LBD binder 37 | Rh123 counter 87
Cc1cc(OCCCN2CCCC2)ccc1Cl	none (no result: CHOP inhibitor)
COc1ccc(/C=N/OCC(=O)N=Nc2c(O)[nH]c3ccc(Br)cc23)cc1OC	none
CCOC(=O)C1=C(COC(=O)c2cc(OC)c(OC)cc2[N+](=O)[O-])NC(=O)NC1C (stereo unspecified)	none (no result: CHOP inhibitor)
Nc1nc(Nc2ccccc2)n[nH]1	none
CNCCCOc1ccc(C(C)(C)c2ccccc2)cc1	none (no result: aDG glyco act, MPTP inh, UPR CHOP act, XBP1 UPR activ, NR3A LBD binder)
Oc1ccccc1CNc1cnc2ccccc2c1	MPTP inh 71 | Rh123 counter 59
CCOC(=O)c1nnc(-c2cccs2)nc1Oc1ccc(Cl)cc1	MPTP inh active | Rh123 counter inactive | MPTP abs DR inactive | MPTP counter DR inactive
CC(=O)Nc1cccc(-c2ccnc3c2CC(C(=O)Nc2ccccc2)O3)c1 (stereo unspecified)	none (no result: CHOP inhibitor, UPR CHOP act, XBP1 UPR activ, NR3A LBD binder)
O=C(NCCO)c1ccc(CSc2nc3ccccc3[nH]2)cc1	none
C[C@@H]1C(=O)N(c2ccccc2)[C@@H]1c1ccncc1	none (no result: CHOP inhibitor)
COCCCNCCOc1ccc(C(C)(C)c2ccccc2)cc1	MPTP inh 97 | Rh123 counter inactive | MPTP abs DR 5.7 | MPTP counter DR inactive
O=C(Oc1ccc2c(c1)OCC2=O)c1ccc(Cl)cc1	none
CCCCCCn1c(NCC)nc2c1c(=O)n(C)c(=O)n2C	MPTP inh 55.9 (no result: CHOP inhibitor) | Rh123 counter 86.0
Cc1ccc(C)n1NC(=O)c1ccccc1O	MPTP inh 78 | Rh123 counter 58
COc1ccc(-n2cc(CNC3CCN(C)CC3)c(-c3cccc(F)c3)n2)cc1	MPTP inh 93 | Rh123 counter inactive | MPTP abs DR 7 | MPTP counter DR inactive
O=[N+]([O-])c1cc(Cl)cc(/C=N/Nc2nc3ccccc3s2)c1O	MPTP inh 78, NR3A LBD binder 20 | Rh123 counter 78
Cc1cc(C)nc(/N=C(\N)Nc2ccc(C(C)C)cc2)n1	MPTP inh 53 | Rh123 counter 56
O=C(NC(NC1CCS(=O)(=O)C1)C(Cl)(Cl)Cl)c1ccc(Br)cc1 (stereo unspecified)	MPTP inh 90.9 | Rh123 counter 101.9
N#C/C(=C\c1cccc(NC(=O)c2ccccc2Cl)c1)C(=O)NCCc1ccccc1	none
CNc1ccc(Br)cc(C(=O)/C=C/c2cccc(OC)c2OC)c1=O	none
O=[N+]([O-])c1ccc2[nH]c(O)c(N=Nc3ccc(F)cc3)c2c1	none (no result: CHOP inhibitor)
Cc1ccc(/C=N/Nc2nncc(-c3ccccc3)n2)o1	none
Cc1cccc(NC(=O)Nc2ccc(Oc3c(F)c(F)c(F)c(F)c3F)cc2)c1	MPTP inh 88 (no result: NR3A LBD binder) | Rh123 counter 60
COc1ccc(CC(=O)Nc2cccc(SC)c2)cc1OC	MPTP inh 53.9 (no result: UPR CHOP act, XBP1 UPR activ) | Rh123 counter 42.1
Cc1cccc(N(O)C(=O)Nc2cccc(Cl)c2)c1	MPTP inh 64 (no result: CHOP inhibitor) | Rh123 counter 84
N#CC1=C(N)Oc2cc(N)ccc2C1c1ccc(F)cc1F (stereo unspecified)	none (no result: CHOP inhibitor)
Cc1ccc(NC(=O)c2ccccc2NS(=O)(=O)c2ccc(Cl)s2)cc1S(=O)(=O)N1CCOCC1	MPTP inh 98.9, NR3A LBD binder 24.3 | Rh123 counter 77.2
C[N+](C)(C)CCN1C(=O)c2ccccc2C1=O	none (no result: CHOP inhibitor, UPR CHOP act, XBP1 UPR activ, NR3A LBD binder)
COC(=O)c1c(NC(=O)Cc2ccccc2)sc(C)c1C	none
COc1ccc(NC(=O)C2CCCN(S(=O)(=O)c3ccc4[nH]c(=O)ccc4c3)C2)cc1 (stereo unspecified)	none (no result: CHOP inhibitor)
CCCSc1nsc(NC(=O)Nc2ccc(F)cc2F)n1	MPTP inh 97, NR3A LBD binder 14 (no result: CHOP inhibitor) | Rh123 counter 85
COc1ccc(F)cc1S(=O)(=O)Nc1cc2c3c(c1)CCN3C(=O)CC2	none (no result: CHOP inhibitor)
COC(=O)/C=C1\SC(=Nc2ccc(Cl)c(Cl)c2)NC1=O	MPTP inh 95 | Rh123 counter 52
CCSc1nc(-c2ccccc2)c2cc(Cl)ccc2n1	none
Cc1cc(=O)[nH]c(SCC(=O)C23CC4CC(CC(C4)C2)C3)c1C#N	MPTP inh 85 | Rh123 counter 84
